# Calls of active or inactive are those of the source.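 The calls were made as follows, unless noted: active = inhibition above 20% together with a positive visual image hit; inconclusive = visual image hit but inhibition not above 20%; inactive = no visual image hit.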
# Assays:
# [1] = inhibitors of TNFa-induced NFkB p65 translocation, primary screen, imaging, HUVEC, MLSMR starter and 10KST1 sets (AID 438); conditions: HUVEC TNFa-induced p65 nuclear translocation; cell count: measured here: nuclei count (cytotoxicity indicator), at 2.08 µM; inhibition: at 2 µM, stronger effect = higher value, 0% TNFa-plus-vehicle, 100% no-TNFa wells;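 also: compound added about 3h40 before a 20 min TNFalpha stimulation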;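 as to inhibition: signal is the nuclear over cytoplasmic p65 intensity ratio per well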
# [2] = reduction of polyQ htt aggregates in cells – imaging, exon1htt(103Q)mCFP cells, high-content imaging, primary screen (AID 483;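 active = visual image review flags a hit and inhibition of aggregation exceeds 20%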;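 also: compound exposure lasted 3 days before fixation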;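 as to nuclei count: percent of the per-plate median nuclei count of sample wells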); conditions: exon1htt(103Q)mCFP cell line, aggregate imaging, at 2 µM; inhibition of aggregation: stronger effect = higher value; nuclei count: measured here: cell count, toxicity
# [3] = endothelial E-selectin expression blockers – imaging, HUVEC, immunofluorescence, MLSMR starter and 10KST1 sets, primary screen (AID 487;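 active = visually confirmed hit in the image check and inhibition above 20%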;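 as to inhibition: signal is fraction of cell area covered by stained E-selectin grains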;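 as to nuclei count: 100% = median nuclei count of all wells on the same plate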); conditions: HUVEC TNFalpha-induced E-selectin immunofluorescence imaging, at 2 µM; inhibition: stronger effect = higher value; nuclei count: measured here: cell number, toxicity
# [4] = target: Voltage-gated potassium channel subunit beta-2 (Rattus norvegicus) (UniProt P62483); assay: inhibitors of rat Kvbeta2 reductase activity – biochemical, NADPH fluorescence, primary screen (AID 622;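 active = fluorescence slope higher than the sample average by over 3 SD, cut at about -0.22 in these data, passing the limit was not always enough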;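 also: slope of raw intensity against log time taken from 70 to 1610 s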); conditions: recombinant KvBeta, 4-cyanobenzaldehyde reduction, at 10 µM, stronger effect = higher value
# Sequence of Voltage-gated potassium channel subunit beta-2 (Rattus norvegicus) (P62483 whole entry, looked up): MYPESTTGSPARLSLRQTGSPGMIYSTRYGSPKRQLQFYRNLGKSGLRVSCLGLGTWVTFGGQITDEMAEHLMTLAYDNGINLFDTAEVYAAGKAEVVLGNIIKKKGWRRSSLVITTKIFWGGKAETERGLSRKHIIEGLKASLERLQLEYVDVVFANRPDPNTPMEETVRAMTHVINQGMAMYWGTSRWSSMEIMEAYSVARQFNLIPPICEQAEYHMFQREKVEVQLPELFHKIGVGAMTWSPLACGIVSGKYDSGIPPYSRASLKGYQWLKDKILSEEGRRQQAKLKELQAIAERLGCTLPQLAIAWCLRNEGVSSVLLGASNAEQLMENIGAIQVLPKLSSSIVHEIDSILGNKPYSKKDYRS
# [5] = target: Voltage-gated potassium channel subunit beta-2 (Rattus norvegicus) (UniProt P62483); assay: enhancers of rat Kvbeta2 NADPH turnover – biochemical, NADPH fluorescence, primary screen (AID 623;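 active = NADPH fluorescence slope more negative than the mean of all samples by about 3 SD, 99.7% confidence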;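 also: fluorescence intensity change per second fitted from 20 to 320 s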); conditions: Recombinant KvBeta, NADPH fluorescence decrease slope, 10 min; at 10 µM; stronger effect = lower value
# [6] = target: Muscarinic acetylcholine receptor M4 (Homo sapiens) (UniProt P08173); assay: M4-linked GIRK flux change, two-sided – cell-based, HEK293 M4/GIRK, thallium flux, BTC-AM, M4 allosteric agonist project, primary screen (AID 625;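 active = fluorescence slope after compound addition differing from the mean of all tested samples at 99.7% confidence, mostly higher but some lower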;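 also: thallium influx through GIRK channels coupled to M4 in HEK293 cells with BTC-AM dye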); conditions: at 10 µM, actives lie on both sides
# Sequence of Muscarinic acetylcholine receptor M4 (Homo sapiens) (P08173 whole entry, looked up): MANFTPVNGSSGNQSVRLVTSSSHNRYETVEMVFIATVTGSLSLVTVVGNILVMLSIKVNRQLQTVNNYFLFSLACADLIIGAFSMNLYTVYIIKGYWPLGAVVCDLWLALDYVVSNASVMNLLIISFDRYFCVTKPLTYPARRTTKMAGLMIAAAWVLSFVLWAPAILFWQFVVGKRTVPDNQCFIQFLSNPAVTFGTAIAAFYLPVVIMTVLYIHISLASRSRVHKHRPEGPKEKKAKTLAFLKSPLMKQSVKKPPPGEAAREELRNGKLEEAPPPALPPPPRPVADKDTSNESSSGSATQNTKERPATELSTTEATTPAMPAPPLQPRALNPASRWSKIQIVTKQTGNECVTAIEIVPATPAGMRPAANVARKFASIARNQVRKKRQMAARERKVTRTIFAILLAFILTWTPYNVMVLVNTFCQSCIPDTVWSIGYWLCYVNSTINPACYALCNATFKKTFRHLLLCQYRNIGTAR
# Summary of the method: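 System: HEK293 cells with M4 receptor and GIRK channels | Incubation: Cells overnight at 37 °C, BTC-AM loading 1 h, reads 2 min total | Technique: Kinetic BTC-AM fluorescence sampled at 1 Hz, 10 s pre-addition baseline | Measure: Post-addition slope, 15–24 s, of baseline-normalized fluorescence | Control set: Carbachol positive, DMSO negative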
# [7] = blockers of RIG-like receptor reporter activation – cell-based, Sendai virus stimulus, luciferase, 10K MLSCN set, TLR/RLR signaling modifier project, primary screen (AID 602276;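 active = inhibition at or above 50% at 10 µM; inactive = inhibition below 50%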;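 also: firefly luciferase from ISG56 promoter only with Renilla not read in this screen; 0% = Sendai virus plus DMSO and 100% = medium plus DMSO without virus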); conditions: HEK293 RL24 IRF3 luciferase reporter, at 10 µM, stronger effect = higher value
# [8] = TLR3 IRF3 reporter activation blockers – cell-based, poly I:C stimulus, luciferase, 10K MLSCN set, primary screen (AID 602277;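 active = inhibition of the reporter signal at or above 50%; inactive = inhibition below 50%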); conditions: HEK293-TLR3 RL24 IRF3 luciferase reporter, at 10 µM, stronger effect = higher value
SMILES,cell count [1],inhibition [1],inhibition of aggregation [2],nuclei count [2] [%],inhibition [3],nuclei count [3] [%],fluorescence slope [4],NADPH fluorescence slope [5],fluorescence slope [6],inhibition [7],inhibition [8]
Cc1cc(S(=O)(=O)NC2CCCCC2)ccc1OCC(=O)NCc1ccccn1,346,-8.6% (inactive),7.8% (inactive),96.4,-70.2% (inactive),106,-0.607 (inactive),5.7e-06 (inactive),0.0059 (inactive),20.7% (inactive),34% (inactive)
COc1cc(-c2c(C#N)c(N)nc3c2CCCC3)cc(OC)c1OC,620,-8.6% (inactive),0.1% (inactive),101,-110% (inactive),121,-0.534 (inactive),-6.8e-05 (inactive),0.0058 (inactive),20% (inactive),26.4% (inactive)
CCn1c(Cc2ccc(OC)cc2)nnc1SCC(=O)Nc1cccc(C(=O)OC)c1,433,6% (inactive),0.9% (inactive),110,-29.7% (inactive),107,-0.469 (inactive),-1.6e-05 (inactive),0.00613 (inactive),12.3% (inactive),8.51% (inactive)
Cc1nc2cc(NC(=O)N3CC4(C)CC3CC(C)(C)C4)ccc2n1C (stereo not given),657,2.1% (inactive),6.5% (inactive),104,11.9% (inactive),105,-0.484 (inactive),-8.2e-05 (inactive),0.00526 (inactive),-4.69% (inactive),16.4% (inactive)
COC(=O)c1cc(Br)ccc1-c1ccc(/C=N/n2nnnc2N)o1,438,1% (inactive),-4.4% (inactive),97.9,-56% (inactive),111,-0.531 (inactive),-2.3e-05 (inactive),0.00728 (inactive),15.2% (inactive),24.4% (inactive)
O=C(C1CCN(S(=O)(=O)c2ccc(-n3cnnn3)cc2)CC1)N1CCN(c2ccccc2)CC1,464,4.2% (inactive),3.7% (inactive),76.8,-101% (inactive),120,-0.569 (inactive),-4.3e-05 (inactive),0.00595 (inactive),18.7% (inactive),18.2% (inactive)
C=CCOc1cccc(C2/C(=C(\O)c3ccc(F)cc3)C(=O)C(=O)N2CCN(C)C)c1 (stereo not given),699,-12.1% (inactive),20.1% (inactive),82.8,33.3% (inactive),99.1,-0.493 (inactive),-0.000177 (inactive),0.00287 (inactive),8.26% (inactive),15.2% (inactive)
CN1C(=O)C2(NCCc3c2[nH]c2ccccc32)c2ccccc21 (stereo not given),583,0.7% (inactive),-4.1% (inactive),99.3,-4.8% (inactive),90.7,-0.482 (inactive),-0.000314 (inactive),0.00214 (inactive),20% (inactive),34.7% (inactive)
CC(C(=O)NCCCN1CCOCC1)n1cccc1C(=O)c1ccccc1 (stereo not given),572,2.7% (inactive),-8.2% (inactive),104,-1.5% (inactive),94.2,-0.549 (inactive),-3.4e-05 (inactive),0.00579 (inactive),17.2% (inactive),17% (inactive)
O=C1c2cccnc2C(O)N1Cc1ccc(F)cc1 (stereo not given),375,1.1% (inactive),13.7% (inactive),118,-11.7% (inactive),116,-0.354 (inactive),-8.5e-05 (inactive),0.00468 (inactive),10.8% (inactive),17.7% (inactive)
Cc1ccc(Cn2nnc3c(=O)n(CC(=O)NCC4CCCO4)cnc32)cc1 (stereo not given),792,-13.6% (inactive),-20.8% (inactive),102,-51.5% (inactive),98.4,-0.459 (inactive),-4.1e-05 (inactive),0.00672 (inactive),9.27% (inactive),18.9% (inactive)
O=c1[nH]c2c(s1)C(c1ccco1)C1C3CCC(C3)C1S2 (stereo not given),220,9.2% (inactive),12.3% (inactive),89.5,-32.2% (inactive),108,-0.574 (inactive),-4.2e-05 (inactive),0.00506 (inactive),12.1% (inactive),26.3% (inactive)
COc1ccc(CN2C(=O)C(O)(CC(=O)c3c(C)n[nH]c3C)c3ccccc32)cc1OC (stereo not given),264,-12.6% (inactive),-2.3% (inactive),92.8,-27.7% (inactive),97.3,-0.481 (inactive),-4.5e-05 (inactive),0.00507 (inactive),15.2% (inactive),9.8% (inactive)
CC(Sc1nnc(-c2cc3ccccc3o2)n1-c1ccccc1)C(=O)O (stereo not given),613,0.8% (inactive),14.7% (inactive),105,-223% (inactive),108,-0.585 (inactive),-5.2e-05 (inactive),0.00554 (inactive),21.2% (inactive),39.8% (inactive)
CCOC(=O)N1CCN(c2cc(=O)n(-c3ccc(OCC)cc3)c(=O)[nH]2)CC1,551,-10% (inactive),9.3% (inactive),109,-26.9% (inactive),112,-0.431 (inactive),0.0001 (inactive),0.00574 (inactive),3.3% (inactive),10.8% (inactive)
Cc1ccc(N2CC(C(=O)N3CCN(C(=O)c4ccco4)CC3)CC2=O)cc1 (stereo not given),600,2.2% (inactive),-16.3% (inactive),114,-39.1% (inactive),100,-0.571 (inactive),-5.1e-05 (inactive),0.00509 (inactive),17.5% (inactive),21.1% (inactive)
COc1ccc2c(c1)CCc1c(C(=O)N3CCCc4ccccc43)noc1-2,419,-4.5% (inactive),17.4% (inactive),69.7,-32.7% (inactive),108,-0.459 (inactive),-0.000351 (inactive),0.00416 (inactive),-24% (inactive),-75% (inactive)
O=C(NCc1ccco1)C1CC(=O)N(c2ccc(F)cc2)C1 (stereo not given),375,3.6% (inactive),-0.9% (inactive),97.4,-34.5% (inactive),124,-0.593 (inactive),-2e-05 (inactive),0.00568 (inactive),3.07% (inactive),12% (inactive)
Cc1[nH]n2c(=O)cc(Cc3ccccc3)nc2c1C#N,786,-6.7% (inactive),8.8% (inactive),106,-15.8% (inactive),100,-0.538 (inactive),-3.6e-05 (inactive),0.00532 (inactive),15.1% (inactive),22% (inactive)
COC(=O)c1cc(OC)c(OC)cc1NC(=O)CC1CCCCC1,291,-8.9% (inactive),0.4% (inactive),84.5,36.1% (inactive),73.5,-0.558 (inactive),-2.3e-05 (inactive),0.00549 (inactive),11.3% (inactive),11.2% (inactive)
COc1ccc(-c2noc(COc3ccc4ccccc4c3Br)n2)cc1OC,565,14.8% (inactive),-29.8% (inactive),109,8.2% (inactive),104,-0.564 (inactive),-3e-05 (inactive),0.00985 (inactive),-38.1% (inactive),-45.2% (inactive)
Cc1ccc(Nc2cc(C)nc3nnnn23)cc1,415,0.6% (inactive),1.1% (inactive),100,29.5% (inactive),92.2,-0.559 (inactive),-6.9e-05 (inactive),0.00637 (inactive),7.18% (inactive),6.33% (inactive)
CCN(CC)CCCN(Cc1cc2cc(OC)ccc2[nH]c1=O)C(=O)Nc1ccccc1,327,7.1% (inactive),-3.3% (inactive),86.4,-31.9% (inactive),105,-0.382 (inactive),-5.9e-06 (inactive),0.00643 (inactive),17.1% (inactive),29.7% (inactive)
COC(=O)Cn1c2c(c3cc(C)ccc31)CCCC2,640,-9.9% (inactive),23.1% (inactive),91.1,-28.6% (inactive),111,-0.523 (inactive),-0.000167 (inactive),0.00431 (inactive),18.4% (inactive),21.6% (inactive)
CCCSC1=C(C#N)C(c2ccccc2OCC)CC(=O)N1 (stereo not given),443,0.5% (inactive),0.2% (inactive),111,9.8% (inactive),95,-0.454 (inactive),-2.4e-05 (inactive),0.00486 (inactive),17.2% (inactive),17.7% (inactive)
